Measurements taken from ChEMBL document CHEMBL5131470, “Structure-activity and structure-property relationship studies of spirocyclic chromanes with antimalarial activity” (Bioorg Med Chem, 2022).
Values after ≈ are worked out from the molar mass of the structure shown.

Tests used:
[1] = tested on: Plasmodium falciparum; test: Antiplasmodial activity against chloroquine-sensitive Plasmodium falciparum D6 assessed as inhibition of parasite growth incubated for 48 hrs by time zero-[3H]hypoxanthine incorporation assay; format: functional, organism-based
[2] = Aqueous solubility of the compound at pH 6.5; conditions: aqueous solution
[3] = tested on: Plasmodium falciparum; test: Antiplasmodial activity against artemisinin-resistant Plasmodium falciparum ARC08-022 assessed as inhibition of parasite growth incubated for 48 hrs by time zero-[3H]hypoxanthine incorporation assay; format: functional, organism-based
[4] = Cytotoxicity against human HepG2 cells assessed as reduction in cell viability incubated for 48 hrs by MTS assay; format: toxicity, cell-based
Outline: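 HepG2 human hepatoma cells were seeded at 2,500 cells/well in 384-well plates and incubated 24 h. Serial compound dilutions (0–40 μM range) were added, then cells were incubated a further 48 h.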

[5] = Octanol-water distribution coefficient, logD of the compound at pH 7.4 by HPLC-based analysis; format: physicochemical
[6] = tested on: Plasmodium falciparum; test: Antimalarial activity against chloroquine-resistant Plasmodium falciparum Dd2 assessed as inhibition of parasite growth incubated for 72 hrs by SYBR green I-based DNA quantification assay; format: functional, organism-based; conditions: Dd2, 72 h
[7] = Octanol-water distribution coefficient, logD of the compound at pH 3 by HPLC-based analysis; format: physicochemical
[8] = Selectivity index, ratio of EC50 for cytotoxicity against human HepG2 cells to EC50 for antimalarial activity against chloroquine-resistant Plasmodium falciparum Dd2; format: toxicity, cell-based; conditions: read-out: Ratio EC50
Outline: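 Human HepG2 hepatoma cells were seeded at 2,500 cells/well and grown 24 h. Serial dilutions of compound (0–40 μM) were then added for another 48 h. […] SI = EC50(HepG2)/EC50(Dd2).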

[9] = Aqueous solubility of the compound at pH 2 by HPLC analysis; format: physicochemical; conditions: aqueous solution
Outline: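 Aqueous solubility was measured at pH 2.0 with an in-house HPLC assay. Values are reported as bins: ≤10 μM, 10–20 μM, 20–40 μM, 40–80 μM and ≥80 μM.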

[10] = tested on: Plasmodium falciparum; test: Selectivity for antiplasmodial activity for chloroquine-sensitive Plasmodium falciparum 3D7 over antiplasmodial activity against artemisinin-resistant Plasmodium falciparum ARC08-022; format: functional
[11] = tested on: Plasmodium falciparum; test: Selectivity for antiplasmodial activity for chloroquine-resistant Plasmodium falciparum Dd2 over antiplasmodial activity against artemisinin-resistant Plasmodium falciparum ARC08-022; format: functional
[12] = tested on: Plasmodium falciparum; test: Selectivity for antiplasmodial activity for chloroquine-sensitive Plasmodium falciparum 3D7 over antiplasmodial activity against chloroquine-sensitive Plasmodium falciparum D6; format: functional
[13] = tested on: Plasmodium falciparum; test: Selectivity for antiplasmodial activity for chloroquine-resistant Plasmodium falciparum Dd2 over antiplasmodial activity against chloroquine-sensitive Plasmodium falciparum D6; format: functional

Structure (SMILES) | EC50 [1] | solubility [2] | EC50 [3] | EC50 at 48 h [4] | logD [5] | EC50 [6] | logD [7] | selectivity ratio [8] | solubility [9] | Selectivity ratio [10] | Selectivity ratio [11] | Selectivity ratio [12] | Selectivity ratio [13]
O=C1CC2(CCN(CCc3ccc(F)c(F)c3)CC2)Oc2c1ccc1ccccc21 | 260 nM | 10 µM (≈ 4.07 µg/mL) | 860 nM | > 20000 nM | 3.81 | > 2500 nM | 2.56 | 4 | ≥ 80 µM |  |  |  | 
OC1CC2(CCN(CCC3CCCCC3)CC2)Oc2c1ccc1ccccc21 (configuration not stated) | 500 nM | 20 µM (≈ 7.59 µg/mL) | 630 nM | 14000 nM | 3.54 | 500 nM | 2.97 | 35.1 | 40 µM (≈ 15.2 µg/mL) |  |  |  | 
OC(CN1CCC2(CC1)CC(O)c1ccc3ccccc3c1O2)c1ccc(F)c(F)c1 (configuration not stated) | 1480 nM |  | 1810 nM | > 20000 nM |  | 320 nM |  | > 53.3 |  | 3 | 3 | 3 | 3
